According to ChEMBL document CHEMBL5303300, “EUbOPEN Chemogenomics Library - Multiplex” (2023):
Values joined by “and” are separate entries in the source; they are usually repeats but may differ in a detail not shown here. Identical values can stand only once.

System: Fibroblast
Experiment: Multiplex assay against human fibroblast
Assay type: toxicity, cell-based
Conditions: number of replicates 2
Summary of the method: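 With compound added, live cells were imaged on a CQ1 microscope at 37°C and 5% CO2; staining with Hoechst33342, BioTracker Green Microtubule Cytoskeleton Dye, MitoTracker Red and Annexin V Alexa Fluor 680 had been done at seeding. The CellPathfinder machine-learning gating scheme split cells into Hoechst high-intensity objects or normal cells, normal cells into healthy, pyknosed or fragmented nuclei, and pyknosed cells into mitotic or apoptotic. The tubulin, mitochondrial-mass and membrane-permeability phenotypes are per cents of healthy-nucleus cells.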

[1] = 12 h, 1 µM, compound concentration 1 uM
[2] = 12 h, 10 µM, compound concentration 10 uM
[3] = 24 h, 1 µM, compound concentration 1 uM
[4] = 24 h, 10 µM, compound concentration 10 uM
[5] = 48 h, 1 µM, compound concentration 1 uM
[6] = 48 h, 10 µM, compound concentration 10 uM

Structure (SMILES): CN1CCN(c2ccc(-n3cc(-c4ccncc4OCC4CCNCC4)cn3)cc2)CC1
- Population Apoptotic (%) [1]: 44%
- Population Fragmented Nuclei (%) [1]: 13% and 12%
- Population Healthy Nuclei (%) [1]: 58% and 71%
- Population Hoechst High Intensity Objects (%) [1]: 0%
- Population Membrane Permeable-Phenotype (%) [1]: 3% and 8%
- Population Mitochondria Different-Phenotype (%) [1]: 2% and 0%
- Population Mitotic Cells (%) [1]: 55%
- Population Normal (%) [1]: 100%
- Population Pyknosed Nuclei (%) [1]: 27% and 16%
- Population Tubulin-Different-Phenotype (%) [1]: 15% and 14%
- Total Cell Count [1]: 131 and 173
- Population Apoptotic (%) [2]: 38% and 75%
- Population Fragmented Nuclei (%) [2]: 13% and 25%
- Population Healthy Nuclei (%) [2]: 72% and 63%
- Population Hoechst High Intensity Objects (%) [2]: 0%
- Population Membrane Permeable-Phenotype (%) [2]: 2% and 4%
- Population Mitochondria Different-Phenotype (%) [2]: 1% and 3%
- Population Mitotic Cells (%) [2]: 61% and 25%
- Population Normal (%) [2]: 100%
- Population Pyknosed Nuclei (%) [2]: 14% and 10%
- Population Tubulin-Different-Phenotype (%) [2]: 34% and 31%
- Total Cell Count [2]: 179 and 182
- Population Apoptotic (%) [3]: 56% and 48%
- Population Fragmented Nuclei (%) [3]: 13% and 14%
- Population Healthy Nuclei (%) [3]: 58% and 68%
- Population Hoechst High Intensity Objects (%) [3]: 0%
- Population Membrane Permeable-Phenotype (%) [3]: 7% and 9%
- Population Mitochondria Different-Phenotype (%) [3]: 2% and 1%
- Population Mitotic Cells (%) [3]: 43% and 51%
- Population Normal (%) [3]: 100%
- Population Pyknosed Nuclei (%) [3]: 28% and 17%
- Population Tubulin-Different-Phenotype (%) [3]: 17% and 13%
- Total Cell Count [3]: 131 and 178
- Population Apoptotic (%) [4]: 39% and 47%
- Population Fragmented Nuclei (%) [4]: 20% and 26%
- Population Healthy Nuclei (%) [4]: 65% and 61%
- Population Hoechst High Intensity Objects (%) [4]: 0%
- Population Membrane Permeable-Phenotype (%) [4]: 8% and 5%
- Population Mitochondria Different-Phenotype (%) [4]: 7% and 13%
- Population Mitotic Cells (%) [4]: 60% and 52%
- Population Normal (%) [4]: 100%
- Population Pyknosed Nuclei (%) [4]: 14% and 11%
- Population Tubulin-Different-Phenotype (%) [4]: 52% and 44%
- Total Cell Count [4]: 189 and 192
- Population Apoptotic (%) [5]: 75% and 66%
- Population Fragmented Nuclei (%) [5]: 21% and 16%
- Population Healthy Nuclei (%) [5]: 61% and 72%
- Population Hoechst High Intensity Objects (%) [5]: 0%
- Population Membrane Permeable-Phenotype (%) [5]: 10% and 4%
- Population Mitochondria Different-Phenotype (%) [5]: 1% and 0%
- Population Mitotic Cells (%) [5]: 25% and 33%
- Population Normal (%) [5]: 100%
- Population Pyknosed Nuclei (%) [5]: 16% and 10%
- Population Tubulin-Different-Phenotype (%) [5]: 17% and 10%
- Total Cell Count [5]: 142 and 191
- Population Apoptotic (%) [6]: 76% and 73%
- Population Fragmented Nuclei (%) [6]: 31% and 30%
- Population Healthy Nuclei (%) [6]: 54% and 61%
- Population Hoechst High Intensity Objects (%) [6]: 0%
- Population Membrane Permeable-Phenotype (%) [6]: 2% and 4%
- Population Mitochondria Different-Phenotype (%) [6]: 11% and 13%
- Population Mitotic Cells (%) [6]: 23% and 26%
- Population Normal (%) [6]: 99% and 100%
- Population Pyknosed Nuclei (%) [6]: 14% and 7%
- Population Tubulin-Different-Phenotype (%) [6]: 59% and 48%
- Total Cell Count [6]: 212 and 189

Structure (SMILES): COc1cc(Br)c(S(=O)(=O)Nc2ccc(C(F)(F)F)c(O[C@@H]3CCN(C)C3)c2)cc1OC
- Population Apoptotic (%) [1]: 54% and 48%
- Population Fragmented Nuclei (%) [1]: 13% and 15%
- Population Healthy Nuclei (%) [1]: 71% and 63%
- Population Hoechst High Intensity Objects (%) [1]: 0%
- Population Membrane Permeable-Phenotype (%) [1]: 3% and 4%
- Population Mitochondria Different-Phenotype (%) [1]: 0%
- Population Mitotic Cells (%) [1]: 45% and 51%
- Population Normal (%) [1]: 100% and 99%
- Population Pyknosed Nuclei (%) [1]: 14% and 21%
- Population Tubulin-Different-Phenotype (%) [1]: 8% and 14%
- Total Cell Count [1]: 161 and 215
- Population Apoptotic (%) [2]: 42% and 34%
- Population Fragmented Nuclei (%) [2]: 12% and 15%
- Population Healthy Nuclei (%) [2]: 61% and 63%
- Population Hoechst High Intensity Objects (%) [2]: 0%
- Population Membrane Permeable-Phenotype (%) [2]: 8% and 7%
- Population Mitochondria Different-Phenotype (%) [2]: 1% and 0%
- Population Mitotic Cells (%) [2]: 57% and 65%
- Population Normal (%) [2]: 100%
- Population Pyknosed Nuclei (%) [2]: 25% and 21%
- Population Tubulin-Different-Phenotype (%) [2]: 36% and 23%
- Total Cell Count [2]: 164 and 244
- Population Apoptotic (%) [3]: 50% and 65%
- Population Fragmented Nuclei (%) [3]: 12% and 16%
- Population Healthy Nuclei (%) [3]: 67% and 62%
- Population Hoechst High Intensity Objects (%) [3]: 0%
- Population Membrane Permeable-Phenotype (%) [3]: 6% and 7%
- Population Mitochondria Different-Phenotype (%) [3]: 0% and 3%
- Population Mitotic Cells (%) [3]: 50% and 34%
- Population Normal (%) [3]: 99% and 100%
- Population Pyknosed Nuclei (%) [3]: 19% and 20%
- Population Tubulin-Different-Phenotype (%) [3]: 13% and 16%
- Total Cell Count [3]: 157 and 207
- Population Apoptotic (%) [4]: 53% and 68%
- Population Fragmented Nuclei (%) [4]: 17% and 15%
- Population Healthy Nuclei (%) [4]: 63% and 69%
- Population Hoechst High Intensity Objects (%) [4]: 0%
- Population Membrane Permeable-Phenotype (%) [4]: 10% and 6%
- Population Mitochondria Different-Phenotype (%) [4]: 4% and 3%
- Population Mitotic Cells (%) [4]: 46% and 31%
- Population Normal (%) [4]: 100%
- Population Pyknosed Nuclei (%) [4]: 19% and 15%
- Population Tubulin-Different-Phenotype (%) [4]: 36% and 23%
- Total Cell Count [4]: 163 and 231
- Population Apoptotic (%) [5]: 66% and 76%
- Population Fragmented Nuclei (%) [5]: 11% and 18%
- Population Healthy Nuclei (%) [5]: 72% and 69%
- Population Hoechst High Intensity Objects (%) [5]: 0%
- Population Membrane Permeable-Phenotype (%) [5]: 5% and 4%
- Population Mitochondria Different-Phenotype (%) [5]: 1%
- Population Mitotic Cells (%) [5]: 33% and 24%
- Population Normal (%) [5]: 100%
- Population Pyknosed Nuclei (%) [5]: 15% and 12%
- Population Tubulin-Different-Phenotype (%) [5]: 10% and 7%
- Total Cell Count [5]: 154 and 204
- Population Apoptotic (%) [6]: 64% and 55%
- Population Fragmented Nuclei (%) [6]: 19% and 16%
- Population Healthy Nuclei (%) [6]: 71%
- Population Hoechst High Intensity Objects (%) [6]: 0%
- Population Membrane Permeable-Phenotype (%) [6]: 9% and 4%
- Population Mitochondria Different-Phenotype (%) [6]: 0% and 1%
- Population Mitotic Cells (%) [6]: 35% and 44%
- Population Normal (%) [6]: 100%
- Population Pyknosed Nuclei (%) [6]: 8% and 12%
- Population Tubulin-Different-Phenotype (%) [6]: 17% and 9%
- Total Cell Count [6]: 156 and 218
